Assay results taken from ChEMBL document CHEMBL4177576, “Linker structure-activity relationships in fluorodeoxyglucose chlorambucil conjugates for tumor-targeted chemotherapy” (Bioorg Med Chem, 2017).
Calls of active or inactive are those of the source. The rule behind the calls is not given here.

Experiments:
Fibroblast = assay: Cytotoxicity against human fibroblasts assessed as inhibition of cell growth incubated for 48 hrs by resazurin reduction test; assay type: cell-based
Procedure, shortened: (§1)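 Monolayers grown in MEM with 10% fetal calf serum, pyruvate, vitamins, non-essential amino acids and gentamicin at 37 °C, 5% CO2. Cells were seeded at 5×10^3/well and left 16 h to adhere. Compounds were added from DMSO stocks (final 0.5% DMSO) for 48 h continuous exposure, in triplicate. Resazurin 25 μg/mL was then added for 1 h and fluorescence read at 530/590 nm. IC50 was taken from concentration–cell number curves as % of control after blank subtraction.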

PC-3 = assay: Cytotoxicity against human PC3 assessed as inhibition of cell growth incubated for 48 hrs by resazurin reduction test; assay type: functional, cell-based; conditions: PC-3, 48 h; procedure, shortened: as §1
MCF7 = assay: Cytotoxicity against human MCF7 assessed as inhibition of cell growth incubated for 48 hrs by resazurin reduction test; assay type: functional, cell-based; conditions: MCF7, 48 h; procedure, shortened: as §1
A549 = assay: Cytotoxicity against human A549 assessed as inhibition of cell growth incubated for 48 hrs by resazurin reduction test; assay type: functional, cell-based; conditions: A549, 48 h; procedure, shortened: as §1
M4Beu cell line = assay: Cytotoxicity against human M4Beu assessed as inhibition of cell growth incubated for 48 hrs by resazurin reduction test; assay type: functional, cell-based; procedure, shortened: as §1
PA-1 = assay: Cytotoxicity against human PA1 assessed as inhibition of cell growth incubated for 48 hrs by resazurin reduction test; assay type: functional, cell-based; conditions: PA-1, 48 h; procedure, shortened: as §1
A549 (Homo sapiens) [1] = assay: Cytotoxicity against human A549 assessed as inhibition of cell growth up to 200 uM incubated for 48 hrs in absence of 50 uM chlorambucil by resazurin reduction test
A549 (Homo sapiens) [2] = assay: Cytotoxicity against human A549 assessed as inhibition of cell growth up to 200 uM incubated for 48 hrs in presence of 50 uM chlorambucil by resazurin reduction test

With `CC(=O)OC[C@H]1O[C@@H](NC(=O)COC(=O)CCCc2ccc(N(CCCl)CCCl)cc2)[C@H](F)[C@@H](OC(C)=O)[C@@H]1OC(C)=O` the IC50 (Fibroblast) was over 50 µM, the IC50 (PC-3) was over 50 µM and the IC50 (MCF7) was over 50 µM. It also gave an IC50 (A549) of 15 µM, an IC50 (M4Beu cell line) of over 50 µM and an IC50 (PA-1) of 3.8 µM.

`CC(=O)OC[C@H]1O[C@@H](OC(=O)Nc2ccc(NC(=O)CCCc3ccc(N(CCCl)CCCl)cc3)cc2)[C@H](F)[C@@H](OC(C)=O)[C@@H]1OC(C)=O` gave an IC50 (Fibroblast) of over 50 µM, an IC50 (PC-3) of 3.6 µM and an IC50 (MCF7) of 35 µM. The IC50 (A549) was 2 µM, the IC50 (M4Beu cell line) was 29 µM and the IC50 (PA-1) was 1.2 µM.

`CC(=O)OC[C@H]1O[C@@H](NC(=O)CC(=O)NCCCc2ccc(N(CCCl)CCCl)cc2)[C@H](F)[C@@H](OC(C)=O)[C@@H]1OC(C)=O` was tested, and the IC50 (Fibroblast) was 13 µM, the IC50 (PC-3) was 5 µM and the IC50 (MCF7) was 9 µM. For the same molecule, the IC50 (A549) was 8 µM, the IC50 (M4Beu cell line) was 12 µM and the IC50 (PA-1) was 0.4 µM.

Work on `CC(=O)OC[C@H]1O[C@@H](NC(=O)c2ccc(NC(=O)CNC(=O)CCCc3ccc(N(CCCl)CCCl)cc3)cc2)[C@H](F)[C@@H](OC(C)=O)[C@@H]1OC(C)=O` yielded an IC50 (Fibroblast) of 8 µM, an IC50 (PC-3) of 6 µM and an IC50 (MCF7) of 7 µM. It also gave an IC50 (A549) of 30 µM, an IC50 (M4Beu cell line) of 17.8 µM and an IC50 (PA-1) of 13 µM.

For `CC(=O)OC[C@H]1O[C@@H](Oc2ccc(NC(=O)CC(=O)NCCCc3ccc(N(CCCl)CCCl)cc3)cc2)[C@H](F)[C@@H](OC(C)=O)[C@@H]1OC(C)=O`, the IC50 (Fibroblast) was over 50 µM, the IC50 (PC-3) was 8 µM and the IC50 (MCF7) was 14 µM. The IC50 (A549) was over 50 µM, the IC50 (M4Beu cell line) was 13.8 µM and the IC50 (PA-1) was 2 µM.

Molecule `CC(=O)OC[C@H]1O[C@@H](OC(=O)NCC(=O)Nc2ccc(OC(=O)CCCc3ccc(N(CCCl)CCCl)cc3)cc2)[C@H](F)[C@@H](OC(C)=O)[C@@H]1OC(C)=O` has an IC50 (Fibroblast) of 32 µM, an IC50 (PC-3) of over 50 µM and an IC50 (MCF7) of 39.5 µM. For the same molecule, the IC50 (A549) was 39 µM, the IC50 (M4Beu cell line) was 30 µM and the IC50 (PA-1) was 9 µM.

`O=C(O)CCCc1ccc(N(CCCl)CCCl)cc1` [CHLORAMBUCIL] gave an IC50 (PC-3) of over 100 µM.

In the case of `CC(=O)OC[C@H]1O[C@@H](Oc2ccc(NC(=O)CNC(=O)CNC(=O)CCCc3ccc(N(CCCl)CCCl)cc3)cc2)[C@H](F)[C@@H](OC(C)=O)[C@@H]1OC(C)=O`, the IC50 (Fibroblast) is reported as over 50 µM, the IC50 (PC-3) is reported as 20 µM and the IC50 (MCF7) is reported as 32 µM. For the same molecule, the IC50 (A549) was over 50 µM, the IC50 (M4Beu cell line) was over 50 µM and the IC50 (PA-1) was 4 µM.

With `CC(=O)OC[C@H]1OC(OC(C)=O)[C@H](F)[C@@H](OC(C)=O)[C@@H]1OC(C)=O` (stereo partly drawn) the “growth inhibition (GI)” value (A549 (Homo sapiens) [1]) was “Active” and the “growth inhibition (GI)” value (A549 (Homo sapiens) [2]) was “Active”.

With `OC[C@H]1OC(O)[C@H](F)[C@@H](O)[C@@H]1O` (stereo partly drawn) the “growth inhibition (GI)” value (A549 (Homo sapiens) [1]) was “Active” and the “growth inhibition (GI)” value (A549 (Homo sapiens) [2]) was “Active”.

`CC(=O)OC[C@H]1O[C@@H](OC(=O)c2ccc(NC(=O)CCCc3ccc(N(CCCl)CCCl)cc3)cc2)[C@H](F)[C@@H](OC(C)=O)[C@@H]1OC(C)=O` gave an IC50 (Fibroblast) of 4 µM, an IC50 (PC-3) of 4 µM and an IC50 (MCF7) of 6 µM. It also gave an IC50 (A549) of 1.7 µM, an IC50 (M4Beu cell line) of 6 µM and an IC50 (PA-1) of 0.45 µM.

`CC(=O)OC[C@H]1O[C@@H](NC(=O)c2ccc(OC(=O)CCCc3ccc(N(CCCl)CCCl)cc3)cc2)[C@H](F)[C@@H](OC(C)=O)[C@@H]1OC(C)=O` showed an IC50 (Fibroblast) of over 50 µM, an IC50 (PC-3) of over 50 µM and an IC50 (MCF7) of over 50 µM. For the same molecule, the IC50 (A549) was 19 µM, the IC50 (M4Beu cell line) was over 50 µM and the IC50 (PA-1) was 4 µM.

In the case of `CC(=O)OC[C@H]1O[C@@H](Oc2ccc(NC(=O)COC(=O)CCCc3ccc(N(CCCl)CCCl)cc3)cc2)[C@H](F)[C@@H](OC(C)=O)[C@@H]1OC(C)=O`, the IC50 (Fibroblast) is reported as 32.5 µM, the IC50 (PC-3) is reported as over 50 µM and the IC50 (MCF7) is reported as over 50 µM. For the same molecule, the IC50 (A549) was 39 µM, the IC50 (M4Beu cell line) was over 50 µM and the IC50 (PA-1) was 7.6 µM.

`CC(=O)OC[C@H]1O[C@@H](OC(=O)Nc2ccc(NC(=O)CNC(=O)CCCc3ccc(N(CCCl)CCCl)cc3)cc2)[C@H](F)[C@@H](OC(C)=O)[C@@H]1OC(C)=O` gave an IC50 (Fibroblast) of 21 µM, an IC50 (PC-3) of 4.9 µM and an IC50 (MCF7) of 15 µM. For the same molecule, the IC50 (A549) was 9 µM, the IC50 (M4Beu cell line) was 31 µM and the IC50 (PA-1) was 1.3 µM.

`CC(=O)OC[C@H]1O[C@@H](OC(=O)NCC(=O)Nc2ccc(NC(=O)CCCc3ccc(N(CCCl)CCCl)cc3)cc2)[C@H](F)[C@@H](OC(C)=O)[C@@H]1OC(C)=O` gave an IC50 (Fibroblast) of 10 µM, an IC50 (PC-3) of 6.5 µM and an IC50 (MCF7) of 13 µM. It also gave an IC50 (A549) of 13 µM, an IC50 (M4Beu cell line) of 18 µM and an IC50 (PA-1) of 0.8 µM.

For `CC(=O)OC[C@H]1O[C@@H](Oc2ccc(NC(=O)c3ccc(NC(=O)CCCc4ccc(N(CCCl)CCCl)cc4)cc3)cc2)[C@H](F)[C@@H](OC(C)=O)[C@@H]1OC(C)=O`, the IC50 (Fibroblast) was 3 µM, the IC50 (PC-3) was 2.1 µM and the IC50 (MCF7) was 3.4 µM. It also gave an IC50 (A549) of 6 µM and an IC50 (M4Beu cell line) of 3 µM.

For `CC(=O)OC[C@H]1O[C@@H](OC(=O)Nc2ccc(OC(=O)CCCc3ccc(N(CCCl)CCCl)cc3)cc2)[C@H](F)[C@@H](OC(C)=O)[C@@H]1OC(C)=O`, the IC50 (Fibroblast) was over 50 µM, the IC50 (PC-3) was over 50 µM and the IC50 (MCF7) was over 50 µM. It also gave an IC50 (A549) of 22 µM, an IC50 (M4Beu cell line) of over 50 µM and an IC50 (PA-1) of 6 µM.

For `CC(=O)OC[C@H]1O[C@@H](Oc2ccc(NC(=O)CNC(=O)CCCc3ccc(N(CCCl)CCCl)cc3)cc2)[C@H](F)[C@@H](OC(C)=O)[C@@H]1OC(C)=O`, the IC50 (Fibroblast) was 17 µM, the IC50 (PC-3) was 7 µM and the IC50 (MCF7) was 16 µM. The IC50 (M4Beu cell line) was 15 µM and the IC50 (PA-1) was 1.5 µM.
